# In PubChem BioAssay:
# Activity calls are given as the source filed them.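 The calls were made as follows, unless noted: active = fluorescence slope higher than the sample average by over 3 SD (cut at about -0.22 in these data, passing the limit was not always enough); inactive = the rest.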
# Tests used:
# [1] = inhibitors of TNFa-induced NFkB p65 translocation, primary screen, imaging, HUVEC, MLSMR starter and 10KST1 sets (AID 438;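 active = inhibition above 20% together with a positive visual image hit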;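 also: compound added about 3h40 before a 20 min TNFalpha stimulation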;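 as to inhibition: signal is the nuclear over cytoplasmic p65 intensity ratio per well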); conditions: HUVEC TNFa-induced p65 nuclear translocation; cell count: measured here: nuclei count (cytotoxicity indicator), at 2.08 µM; inhibition: at 2 µM, stronger effect = higher value, 0% TNFa-plus-vehicle, 100% no-TNFa wells
# [2] = inhibitors of mutant huntingtin aggregation, primary screen, imaging, exon1htt(103Q)mCFP cells, high-content imaging (AID 483;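 active = visual image review flags a hit and inhibition of aggregation exceeds 20%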;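 also: compound exposure lasted 3 days before fixation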;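 as to nuclei count: percent of the per-plate median nuclei count of sample wells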); conditions: exon1htt(103Q)mCFP cell line, aggregate imaging, at 2 µM; inhibition of aggregation: stronger effect = higher value; nuclei count: measured here: cell count, toxicity
# [3] = inhibitors of E-selectin induction by TNFa, primary screen, imaging, HUVEC, immunofluorescence, MLSMR starter and 10KST1 sets (AID 487;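 active = visually confirmed hit in the image check and inhibition above 20%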;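 as to inhibition: signal is fraction of cell area covered by stained E-selectin grains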;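 as to nuclei count: 100% = median nuclei count of all wells on the same plate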); conditions: HUVEC TNFalpha-induced E-selectin immunofluorescence imaging, at 2 µM; inhibition: stronger effect = higher value; nuclei count: measured here: cell number, toxicity
# [4] = target: Voltage-gated potassium channel subunit beta-2 (Rattus norvegicus) (UniProt P62483); assay: KvBeta enzyme negative modulators, primary screen, biochemical, NADPH fluorescence (AID 622); conditions: recombinant KvBeta, 4-cyanobenzaldehyde reduction, at 10 µM, stronger effect = higher value;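 also: slope of raw intensity against log time taken from 70 to 1610 s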
# Chain of Voltage-gated potassium channel subunit beta-2 (Rattus norvegicus) (P62483 whole entry, looked up): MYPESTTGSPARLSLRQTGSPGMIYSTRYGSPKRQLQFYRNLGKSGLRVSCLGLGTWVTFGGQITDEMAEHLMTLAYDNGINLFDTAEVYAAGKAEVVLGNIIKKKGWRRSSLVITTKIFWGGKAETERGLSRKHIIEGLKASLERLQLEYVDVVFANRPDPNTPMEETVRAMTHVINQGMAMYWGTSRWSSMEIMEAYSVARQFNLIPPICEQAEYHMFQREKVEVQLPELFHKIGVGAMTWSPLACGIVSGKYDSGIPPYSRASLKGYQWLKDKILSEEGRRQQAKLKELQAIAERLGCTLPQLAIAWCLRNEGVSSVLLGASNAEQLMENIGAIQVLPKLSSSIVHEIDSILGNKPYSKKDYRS
# [5] = target: Voltage-gated potassium channel subunit beta-2 (Rattus norvegicus) (UniProt P62483); assay: KvBeta positive modulators, primary screen, biochemical, NADPH fluorescence (AID 623;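 active = NADPH fluorescence slope more negative than the mean of all samples by about 3 SD, 99.7% confidence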;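 also: fluorescence intensity change per second fitted from 20 to 320 s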); conditions: Recombinant KvBeta, NADPH fluorescence decrease slope, 10 min; at 10 µM; stronger effect = lower value
# [6] = target: Muscarinic acetylcholine receptor M4 (Homo sapiens) (UniProt P08173); assay: compounds altering M4/GIRK thallium flux, either direction, primary screen, M4 allosteric agonist project, cell-based, HEK293 M4/GIRK, BTC-AM (AID 625;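 active = fluorescence slope after compound addition differing from the mean of all tested samples at 99.7% confidence, mostly higher but some lower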;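 also: thallium influx through GIRK channels coupled to M4 in HEK293 cells with BTC-AM dye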); conditions: at 10 µM, actives lie on both sides
# Chain of Muscarinic acetylcholine receptor M4 (Homo sapiens) (P08173 whole entry, looked up): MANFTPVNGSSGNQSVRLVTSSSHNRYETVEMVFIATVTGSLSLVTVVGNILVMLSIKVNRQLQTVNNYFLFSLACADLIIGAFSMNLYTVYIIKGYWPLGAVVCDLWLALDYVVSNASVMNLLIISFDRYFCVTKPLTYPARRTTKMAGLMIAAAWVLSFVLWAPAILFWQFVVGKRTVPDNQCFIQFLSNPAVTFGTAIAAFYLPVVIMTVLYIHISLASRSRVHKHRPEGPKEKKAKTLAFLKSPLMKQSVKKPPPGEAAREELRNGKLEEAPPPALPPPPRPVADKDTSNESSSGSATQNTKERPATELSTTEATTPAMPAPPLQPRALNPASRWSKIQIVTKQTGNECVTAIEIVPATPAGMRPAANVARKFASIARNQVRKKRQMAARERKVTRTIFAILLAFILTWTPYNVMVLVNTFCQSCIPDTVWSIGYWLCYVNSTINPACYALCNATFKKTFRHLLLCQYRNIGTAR
# How it was run: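 Material: HEK293 cells with M4 receptor and GIRK channels; Times: cells overnight at 37 °C, BTC-AM loading 1 h, reads 2 min total; Technique: kinetic BTC-AM fluorescence sampled at 1 Hz, 10 s pre-addition baseline; Read-out basis: slope over 15–24 s of trace normalized to starting intensity; Controls: carbachol positive, DMSO negative.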
# [7] = inhibitors of Sendai virus-induced IRF3 signaling, primary screen, TLR/RLR signaling modifier project, cell-based, Sendai virus stimulus, luciferase, 10K MLSCN set (AID 602276;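 active = inhibition at or above 50% at 10 µM; inactive = inhibition below 50%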;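 also: firefly luciferase from ISG56 promoter only with Renilla not read in this screen; 0% = Sendai virus plus DMSO and 100% = medium plus DMSO without virus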); conditions: HEK293 RL24 IRF3 luciferase reporter, at 10 µM, stronger effect = higher value
# [8] = inhibitors of poly I:C-induced TLR3 signaling, primary screen, cell-based, poly I:C stimulus, luciferase, 10K MLSCN set (AID 602277;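 active = inhibition of the reporter signal at or above 50%; inactive = inhibition below 50%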); conditions: HEK293-TLR3 RL24 IRF3 luciferase reporter, at 10 µM, stronger effect = higher value
Compound,cell count [1],inhibition [1],inhibition of aggregation [2],nuclei count [2] [%],inhibition [3],nuclei count [3] [%],fluorescence slope [4],NADPH fluorescence slope [5],fluorescence slope [6],inhibition [7],inhibition [8]
CCCN1CCN(C(=O)c2cn(CC(C)C)c(=O)c3cc(OC)c(OC)cc23)CC1,566,-25.1% (inactive),-3.2% (inactive),113,-9.9% (inactive),105,-0.441 (inactive),-4.3e-05 (inactive),0.00598 (inactive),15.6% (inactive),20.6% (inactive)
COc1cccc(CNC(=O)C2CCN(c3cnccn3)CC2)c1,399,-8.4% (inactive),17.9% (inactive),98.8,-82.7% (inactive),86.8,-0.548 (inactive),5.8e-06 (inactive),0.00424 (inactive),18.8% (inactive),18.1% (inactive)
COC(=O)c1[nH]c2cc(OC)ccc2c1NC(=O)CN1CCOCC1,346,1.4% (inactive),-17.1% (inactive),105,-117% (inactive),117,-0.535 (inactive),-1.7e-05 (inactive),0.00517 (inactive),13.1% (inactive),7.58% (inactive)
N#Cc1c(-c2ccccc2)nc(SCc2nc(N)nc(N3CCCCC3)n2)[nH]c1=O,401,-14% (inactive),13% (inactive),85.3,-20.8% (inactive),97.8,-0.442 (inactive),0.000117 (inactive),0.00582 (inactive),14.8% (inactive),-10.4% (inactive)
Nc1nc(CSCc2ccccc2)nc(N2CCOCC2)n1,685,0.8% (inactive),-6.3% (inactive),95.4,17.1% (inactive),104,-0.262 (inactive),-1.3e-05 (inactive),0.0049 (inactive),-22.6% (inactive),-81.5% (inactive)
Cc1cc(C)n2nc(S(=O)(=O)N(C)Cc3ccccc3)nc2n1,560,-10.1% (inactive),-1.6% (inactive),110,-35.3% (inactive),116,-0.313 (inactive),-3.3e-05 (inactive),0.00664 (inactive),-4.55% (inactive),8.01% (inactive)
COc1cccc(NC(=O)CSc2nnc(-c3cccs3)n2C)c1,576,-8.5% (inactive),19.8% (inactive),65.7,-65.4% (inactive),95.9,-0.278 (inactive),-5e-05 (inactive),0.00909 (inactive),8.77% (inactive),6.56% (inactive)
Nc1nnc(-c2ccccc2)c(-c2ccccc2)n1,676,-2.1% (inactive),26.8% (inactive),83.9,-71.1% (inactive),111,-0.522 (inactive),-3.6e-05 (inactive),0.00428 (inactive),0.988% (inactive),14.6% (inactive)
Oc1ccc2[nH]cnc2c1CN1CCCCC1,405,2.2% (inactive),5.5% (inactive),88.7,8% (inactive),95.1,-0.569 (inactive),-0.000119 (inactive),0.00526 (inactive),15.4% (inactive),25.1% (inactive)
CCCCNC(=O)CN(C1CCCCC1)S(C)(=O)=O,422,1.2% (inactive),-3.6% (inactive),99.8,-22.8% (inactive),103,-0.551 (inactive),1.8e-07 (inactive),0.0049 (inactive),16.6% (inactive),14.9% (inactive)
COc1ccc(Br)cc1S(=O)(=O)N1CCOCC1,336,5% (inactive),-25.8% (inactive),119,-6.1% (inactive),113,-0.462 (inactive),-3.5e-05 (inactive),0.00557 (inactive),17.4% (inactive),16.5% (inactive)
O=C(CCNC(=O)Cn1ccc2ccccc2c1=O)NCCN1CCc2ccccc2C1,337,0.5% (inactive),16.2% (inactive),77.2,-26.8% (inactive),111,-0.474 (inactive),-0.000226 (inactive),0.00569 (inactive),-3.36% (inactive),11.4% (inactive)
Cc1nc2c(=O)oc3ccccc3c2n1-c1ccccc1,579,2.9% (inactive),30.6% (inactive),90.3,33% (inactive),30.7,-0.519 (inactive),-3.7e-05 (inactive),0.0052 (inactive),12.7% (inactive),23.7% (inactive)
CC(C(=O)N1CCCCC1)n1sc2ccccc2c1=O (stereo not drawn),355,-10.8% (inactive),-13.5% (inactive),111,-96.4% (inactive),109,-0.479 (inactive),-0.000258 (inactive),0.00498 (inactive),-14.1% (inactive),-35.6% (inactive)
O=C(CCN1CCN(CCO)CC1)Nc1ccc(OCc2ccccc2)cc1,278,4.8% (inactive),-5.1% (inactive),98.3,-29.4% (inactive),105,-0.584 (inactive),-2.1e-05 (inactive),0.00748 (inactive),-11.3% (inactive),0.289% (inactive)
C/C(N)=C(/C#N)C(=O)COC(=O)COc1ccc(Cl)cc1,500,4.3% (inactive),11.4% (inactive),97.4,-5.5% (inactive),105,-0.414 (inactive),9.1e-05 (inactive),0.00641 (inactive),18.1% (inactive),23.1% (inactive)
Cc1ccc(-c2nnnn2CS(=O)(=O)c2ccccc2)cc1,433,-11.8% (inactive),-9.7% (inactive),114,-19.4% (inactive),122,-0.598 (inactive),-1.2e-05 (inactive),0.006 (inactive),16.3% (inactive),10.5% (inactive)
Cc1ccc(-n2ncc3c(=O)n(CC(=O)NC4CCCCC4)cnc32)cc1C,281,-0.3% (inactive),4.3% (inactive),96.7,-3.3% (inactive),106,-0.575 (inactive),2.2e-05 (inactive),0.00615 (inactive),13.5% (inactive),15.1% (inactive)
COc1ccc2c(C(F)(F)F)cc(=O)oc2c1C,701,-1.8% (inactive),0.8% (inactive),99.9,-97% (inactive),111,-0.428 (inactive),1.9e-05 (inactive),0.00456 (inactive),17% (inactive),11.3% (inactive)
O=C(CCN1CCOCC1)Nc1cccc(Br)c1,354,-5.1% (inactive),-9.3% (inactive),134,-70.3% (inactive),125,-0.409 (inactive),9.1e-05 (inactive),0.00691 (inactive),16.1% (inactive),15.9% (inactive)
C=CCn1c(SCc2cc(=O)n3ccsc3n2)nnc1C1CCCCC1,439,3.8% (inactive),-27.5% (inactive),104,3.6% (inactive),116,-0.561 (inactive),-1.8e-05 (inactive),0.00775 (inactive),9.44% (inactive),21.1% (inactive)
CC(=O)Nc1ccc(Cl)cc1C(=O)O,236,1.3% (inactive),-13.3% (inactive),74.7,35.3% (inactive),74.6,-0.519 (inactive),8e-06 (inactive),0.00503 (inactive),20.8% (inactive),16.7% (inactive)
CC(=O)N1c2c(cc(Br)cc2S(=O)(=O)N2CCN(c3ccccn3)CC2)CC1C (stereo not drawn),365,-15.4% (inactive),21.2% (inactive),93.1,-49.9% (inactive),128,-0.523 (inactive),-0.000101 (inactive),0.00651 (inactive),15.6% (inactive),6.87% (inactive)
O=C(OCC#CCSc1nc2ccccc2o1)c1ccco1,541,6.7% (inactive),-4.7% (inactive),111,-7.3% (inactive),116,-0.405 (inactive),1.4e-05 (inactive),0.00568 (inactive),-2.28% (inactive),-8.72% (inactive)
Cc1nc2ccccn2c1P(=O)(N1CCCCC1)N1CCCCC1,666,-11.7% (inactive),-0.1% (inactive),77,-64.2% (inactive),108,-0.526 (inactive),-1.7e-06 (inactive),0.00464 (inactive),20.1% (inactive),20.6% (inactive)
Cc1cc(NC(=O)c2ccc(Cl)cc2)no1,206,0.8% (inactive),41.9% (active),92,-58.4% (inactive),83.6,-0.561 (inactive),1.1e-05 (inactive),0.00496 (inactive),-41.1% (inactive),-168% (inactive)
CC1(C)CC(=O)C2=C(C1)Nc1nc(SCCN3CCOCC3)[nH]c(=O)c1C2c1cccs1 (stereo not drawn),549,-8.4% (inactive),-11.8% (inactive),50.7,-42.7% (inactive),104,-0.57 (inactive),-3e-05 (inactive),0.00647 (inactive),-3.95% (inactive),-12.2% (inactive)
Cc1cc(-c2ccccc2)nc2cc(C(=O)NCCCn3ccnc3)nn12,908,6.4% (inactive),19.7% (inactive),86.1,-160% (inactive),112,-0.362 (inactive),1.5e-05 (inactive),0.007 (inactive),16.4% (inactive),25.4% (inactive)
